Consider 45 compounds from ChEMBL document CHEMBL1275402, “Virtual screening to identify novel antagonists for the G protein-coupled NK3 receptor” (J Med Chem, 2010).

Structures are written as SMILES.

One assay has as its target T1, Neuromedin-K receptor (Homo sapiens) (UniProt P29371).
T1 sequence (whole entry): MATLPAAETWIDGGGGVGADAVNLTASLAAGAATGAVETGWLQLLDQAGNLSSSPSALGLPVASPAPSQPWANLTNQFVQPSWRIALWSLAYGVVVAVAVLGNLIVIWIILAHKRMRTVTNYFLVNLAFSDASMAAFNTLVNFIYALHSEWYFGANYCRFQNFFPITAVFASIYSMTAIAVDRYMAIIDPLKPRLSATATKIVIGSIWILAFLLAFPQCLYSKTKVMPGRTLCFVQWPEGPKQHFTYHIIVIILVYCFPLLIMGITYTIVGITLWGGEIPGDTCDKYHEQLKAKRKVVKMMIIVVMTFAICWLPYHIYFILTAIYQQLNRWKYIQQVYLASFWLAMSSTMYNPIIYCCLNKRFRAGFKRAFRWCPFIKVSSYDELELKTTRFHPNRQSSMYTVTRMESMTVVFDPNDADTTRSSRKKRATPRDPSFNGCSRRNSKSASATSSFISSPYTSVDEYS
Briefly: Antagonist activity against human NK3 receptor expressed in CHO cells assessed as inhibition of senktide-induced increase of intracellular calcium level at 50 uM after 10 mins by fluorescent plate-reader analysis relative to control. The class given is functional, cell-based.
Settings: not given
The gist of the method:
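hNK3R-expressing CHO cells were preincubated 10 min with test compound at 50 μM. The calcium response to 200 nM senktide was then measured and expressed as percent inhibition versus the senktide response without antagonist.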
A general note: Calcium flux is commonly read through the fluorescence of an indicator in the cells.
What is called inhibition is how much of the control response was suppressed. As for `CCC(NC(=O)c1cc(-c2ccccc2)nc2ccccc12)c1ccccn1` (configuration not stated), the inhibition came to 82%.
In the case of `CCOC(=O)c1nn(C)c2c1CN(C(=O)c1cc(-c3ccccc3)nc3ccccc13)CC2`, the inhibition worked out at 8%.
Consider `COc1ccc(-c2cc(C(=O)NC(C)c3ccccn3)c3ccccc3n2)cc1OC` (configuration not stated), for which the inhibition stood at 16%.
For `O=C(NCc1ccc(Cl)cc1)c1cc(-c2ccccc2Cl)nc2ccccc12`, the inhibition is 14%.
On to `Cc1ccc(CNC(=O)c2cc(-c3ccccc3)nc3ccccc23)cc1`, for which the inhibition amounted to 21%.
On the same count and under the same terms, the result for `O=C(NCc1ccccn1)c1cc(-c2ccccc2)nc2ccccc12` reads 17%.
With `Cc1ccc(-c2cc(C(=O)NC(C)c3ccccc3)c3ccccc3n2)c(C)c1` (configuration not stated), the inhibition was found to be 18%.
Same read-out and setting: under `O=C(NCCc1ccccc1)c1cc(-c2ccccc2)nc2ccccc12` stands 54%; under `CC(NC(=O)c1cc(-c2ccccc2)nc2ccccc12)c1ccccc1` (configuration not stated), 61%; under `Cc1ccc(CNC(=O)c2cc(-c3ccc(C)cc3C)nc3ccccc23)cc1`, 9%.
`c1ccc(CNc2nccc3[nH]c(-c4ccccc4)nc23)cc1`: the inhibition was 42%.
Take `Cc1ccc(-c2cc(C(=O)NCCc3ccccc3)c3ccccc3n2)cc1`: the inhibition amounted to 17%.
On the same count and under the same terms, the result for `Cc1cccc(-c2nc3c(NCc4ccccc4)nccc3[nH]2)c1` reads 40%; that for `O=C(NCc1ccccc1)c1cc(-c2ccccc2)nc2ccccc12`, 30%.
For the compound `Cc1ccc(-c2cc(C(=O)NCc3ccc(F)cc3)c3ccccc3n2)cc1`, the inhibition worked out at 7%.
As to `CCCN1N=C(C(=O)NC(C)c2ccccc2)C2CN(CC)CCC21` (configuration not stated), the inhibition is 6%.
Regarding `O=C(NCc1ccc(Cl)cc1)c1cc(-c2ccc(Cl)cc2)nc2ccccc12`, the inhibition came out at 13%.
On the same count and under the same terms, under `COc1cccc(-c2nc3c(NCc4ccncc4)nccc3[nH]2)c1F` stands 39%; under `Cc1nc(-c2ccncc2)n2c1CN(C(=O)C1Cc3ccccc3O1)CC2` (configuration not stated), 6%.

A further assay addresses T2, Neuromedin-K receptor (Homo sapiens, UniProt P29371).
T2 sequence (P29371 whole entry): T1 sequence (whole entry)
Nature of the assay: Antagonist activity against human NK3 receptor expressed in HEK293 cells assessed as inhibition of MePhe7-NKB-induced increase of intracellular calcium level by fluorescent plate-reader analysis. Type of assay: functional, cell-based. Particulars: in the assay text read “CHO cells” for “HEK293 cells”. The essentials: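 Calcium responses to 50 nM MePhe7-NKB were measured across increasing antagonist concentrations, and IC50 was derived from the concentration-response curve.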
For orientation: IC50 means the point on the concentration scale where inhibition reaches its midpoint. On to `CCC(NC(=O)c1cc(-c2ccccc2)nc2ccccc12)c1ccccn1` (configuration not stated), for which the IC50 was found to be 1.4 µM.
As to `CC(NC(=O)c1cc(-c2ccccc2)nc2ccccc12)c1ccccc1` (configuration not stated), the IC50 came to 9.9 µM.

The target of another assay is T1, Neuromedin-K receptor (Homo sapiens).
Assay: not given
The following applies: CHO.
For `CC(=O)N(C)C1(c2ccccc2)CCN(CCC[C@]2(c3ccc(Cl)c(Cl)c3)CCCN(C(=O)c3ccccc3)C2)CC1`, the Ks turned out to be 1 nM.

Another assay deals with T2, Neuromedin-K receptor. Briefly: biochemical.
Settings: not given
For orientation: Ki means the equilibrium dissociation constant of an inhibitor or competing ligand from its target. On to `Nc1c(-c2ccccc2)nc2ccccc2c1C(=O)NC(c1ccccc1)C1CC1` (configuration not stated), for which the Ki was 0.00501 µM.
The compound `CCC(NC(=O)c1cc(-c2ccccc2)nc2ccccc12)c1ccccn1` (configuration not stated) yielded an IC50 of 0.0052 µM.
`CCCCc1c(-c2ccccc2)nc2ccccc2c1C(=O)NC(CC)c1ccccc1` (configuration not stated) showed a Ki of 0.0158 µM.
Consider `Nc1c(-c2cccc(F)c2)nc2ccccc2c1C(=O)NC(c1cccc(F)c1)C1CC1` (configuration not stated), for which the Ki was 0.00631 µM.
Regarding `CC(=O)C(NC(=O)c1cc(-c2ccccc2)nc2ccccc12)c1ccccc1` (configuration not stated), the Ki is 0.0251 µM.
In turn, `CCC(NC(=O)c1c(OC)c(-c2ccccc2)nc2ccccc12)c1ccccc1` (configuration not stated) gave a Ki of 0.00631 µM.
Turning to `O=C(NC(CCO)c1ccccc1)c1cc(-c2ccccc2)nc2ccccc12` (configuration not stated), the Ki was 0.398 µM.
Regarding `CCCCCCCC(NC(=O)c1cc(-c2ccccc2)nc2ccccc12)c1ccccc1` (configuration not stated), the affinity, expressed as Ki, was 5.01 µM.
Turning to `CCC(NC(=O)c1c(N)c(-c2ccc(F)cc2)nc2ccccc12)c1ccccc1` (configuration not stated), the affinity corresponds to a Ki of 0.00794 µM.
`Nc1c(-c2ccccc2)nc2ccccc2c1C(=O)NC(c1cccc(F)c1)C1CC1` (configuration not stated) showed a Ki of 0.00316 µM. This Ki is about 2.5-fold lower than that of the compound before.
As to `NC(=O)C(NC(=O)c1cc(-c2ccccc2)nc2ccccc12)c1ccccc1` (configuration not stated), the affinity corresponds to a Ki of 1 µM.
Take `COC(=O)CC(NC(=O)c1cc(-c2ccccc2)nc2ccccc12)c1ccccc1` (configuration not stated): the affinity, expressed as Ki, was 1 µM.
As for `CC(NC(=O)c1cc(-c2ccccc2)nc2ccccc12)c1ccccc1` (configuration not stated), the midpoint of inhibition, the IC50, lay at 0.0335 µM and affinity was put at a Ki of 0.251 µM.
The compound `CCCCC(NC(=O)c1cc(-c2ccccc2)cc2ccccc12)c1ccccc1` (configuration not stated) gave a Ki of 0.158 µM.
The same measure, in the same setting: the result for `CCC(NC(=O)c1c(N)c(-c2cccc(F)c2)nc2ccccc12)c1ccccc1` (configuration not stated) reads 0.00398 µM.
The compound `O=C(NC(CO)c1ccccc1)c1cc(-c2ccccc2)nc2ccccc12` (configuration not stated) showed a Ki of 0.2 µM.
Compound `CC(C)C(NC(=O)c1cc(-c2ccccc2)nc2ccccc12)c1ccccc1` (configuration not stated) had an inhibition constant (Ki) of 0.0794 µM. Against the preceding compound, the Ki is about 2.5-fold lower.
Compound `CNC(=O)C(NC(=O)c1cc(-c2ccccc2)nc2ccccc12)c1ccccc1` (configuration not stated) showed a Ki of 0.501 µM.
On the same count and under the same terms, the result for `CCCCCCc1c(-c2ccccc2)nc2ccccc2c1C(=O)NC(CC)c1ccccc1` (configuration not stated) reads 0.0501 µM; that for `O=C(NC(c1ccccc1)C(F)(F)F)c1cc(-c2ccccc2)nc2ccccc12` (configuration not stated), 0.501 µM; that for `Nc1c(-c2cccc(F)c2)nc2ccccc2c1C(=O)NC(c1ccccc1)C1CC1` (configuration not stated), 0.01 µM.
In turn, `CCC(NC(=O)c1c(-c2ccccc2)c(-c2ccccc2)nc2ccccc12)c1ccccc1` (configuration not stated) had a Ki of 0.0501 µM.
`Nc1c(-c2ccccc2)nc2ccccc2c1C(=O)NC(c1ccccc1F)C1CC1` (configuration not stated) had a Ki of 0.00501 µM.
Consider `CCCC(NC(=O)c1cc(-c2ccccc2)nc2ccccc12)c1ccccc1` (configuration not stated), for which the affinity, expressed as Ki, was 0.0501 µM.
For the compound `CCCc1c(-c2ccccc2)nc2ccccc2c1C(=O)NC(CC)c1ccccc1` (configuration not stated), the Ki was 0.0126 µM.
For `CN(C)C(=O)C(NC(=O)c1cc(-c2ccccc2)nc2ccccc12)c1ccccc1` (configuration not stated), the Ki was 0.501 µM. Compared with the last compound, the Ki is about 40-fold higher.
Still for that read-out and setting: the result for `O=C(NC(Cc1ccccc1)c1ccccc1)c1cc(-c2ccccc2)nc2ccccc12` (configuration not stated) reads 3.16 µM.

In another assay the target is T2, Neuromedin-K receptor. Briefly: Antagonist activity against human NK3 receptor expressed in CHO cells assessed as inhibition of senktide-induced increase of intracellular calcium level after 10 mins by fluorescent plate-reader analysis relative to control.
Settings: not given
For the compound `CCC(NC(=O)c1cc(-c2ccccc2)nc2ccccc12)c1ccccn1` (configuration not stated), the IC50 worked out at 0.9 µM.
For the compound `CC(NC(=O)c1cc(-c2ccccc2)nc2ccccc12)c1ccccc1` (configuration not stated), the IC50 stood at 2.2 µM.
